Four compounds from ChEMBL document CHEMBL1146352, “Synthesis of furopyrazole analogs of 1-benzyl-3-(5-hydroxymethyl-2-furyl)indazole (YC-1) as novel anti-leukemia agents” (2007) can be followed below.

The source made the active and inactive calls. The rule behind the calls is not given here.

The test system of experiment [1] is HL-60. Kind of experiment: Cytotoxicity against HL60 cells by Propidium iodide exclusion assay. It counts as functional. Particulars: Homo sapiens, read-out: ED50 (the source's name). The procedure, abridged:
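HL-60 cells seeded at 2.5 × 10⁵ cells/mL and treated at a range of concentrations for 24, 48 and 72 h at 37 °C. Viable cells were scored by propidium iodide exclusion on flow cytometry. Viability is given as the ratio of treated to control cells. ED50 derived; three independent experiments, mean ± SD.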

For another experiment, the system named is HL-60 (Homo sapiens). Put plainly: Induction of apoptosis in HL-60 cells after 72 hrs.
The test system of another experiment is HT60. Kind of experiment: Induction of apoptosis in […] cells at 26 uM after 48 hrs. Particulars: Homo sapiens. It counts as functional, cell-based. The procedure, abridged: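 HL-60 cells were cultured 72 h or 48 h with compound, with 0.1% (v/v) DMSO as the control. Nuclei were stained with DAPI and examined microscopically (400×) for nuclear shrinkage and chromatin condensation.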

Experiment [2] relates to HL-60. Kind of experiment: Induction of HL60 cell differentiation assessed as nitroblue tetrazolium reduction activity at 26 uM after 72 hrs. It counts as functional, Homo sapiens. Set-up: scale not given: the % may be the effect or the level left. The method, boiled down:
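Cells treated 72 h (ATRA co-treatment at 1 µM where stated) were suspended in HBSS at 1 × 10⁶ cells/mL. Mixed with an equal volume of HBSS stock containing 1 mg/ml NBT and 5 µg/mL TPA, then held 30 min at 37 °C. Cells with formazan deposits were counted microscopically, at least 200 cells. Three experiments, each in duplicate.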

For the compound `Cc1cc2c(o1)c(-c1ccc(C(=O)O)cc1)nn2-c1ccccc1`, in the experiment on HL-60 [1], the EC50 is more than 20 µM.

Turning to `Cc1cc2c(o1)c(-c1ccc(CO)cc1)nn2-c1ccccc1`, the EC50 in the experiment with HL-60 [1] is more than 20 µM.

`OCc1ccc(-c2nn(Cc3ccccc3)c3ccccc23)o1`: the result in the experiment with HL-60 (Homo sapiens) was inactive. In addition, in the experiment on HT60, the AD50 entry was “Active”. Moreover, the Activity in the experiment on HL-60 [2] is listed as 3.56%.

Consider `Cc1cc2c(o1)c(-c1ccc(C(=O)O)cc1)nn2Cc1ccccc1`, for which the EC50 with HL-60 [1] was more than 20 µM.
